Measured values from ChEMBL document CHEMBL4138104, “Indole carboxylic acid esters of melampomagnolide B are potent anticancer agents against both hematological and solid tumor cells” (Eur J Med Chem, 2017).
pEC50: −log10 of the molar value.

Legend:
Format in all cases: functional
HT-29 = assay: Growth inhibition of human HT-29 cells incubated for 48 hrs by sulforhodamine B assay; details: HT-29, 48 h
Procedure, shortened: (§1)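 NCI-60 screen. Compounds were dosed at five concentrations spanning 10^-4 to 10^-8 M for 48 h at 37 °C. Cells were TCA-fixed, stained with 0.4% SRB and read at 515 nm against time-zero and vehicle controls. GI50 is the concentration giving a 50% reduction in net protein increase.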

UACC-62 = assay: Growth inhibition of human UACC62 cells incubated for 48 hrs by sulforhodamine B assay; details: UACC-62, 48 h
Procedure, shortened: (§2)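 NCI-60 screen run at NCI. Cells grown in RPMI medium with 5% FBS and 2 mM L-glutamine, plated at 5,000–40,000 cells/well, and preincubated 24 h at 37 °C. Time-zero plates were TCA-fixed. Compounds came from DMSO stocks and were tested at five concentrations from 10^-4 to 10^-8 M for 48 h. Cells were then TCA-fixed, stained with 0.4% SRB, and OD read at 515 nm. GI50 is the concentration giving a 50% reduction in net protein increase versus control.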

SNB-19 = assay: Growth inhibition of human SNB19 cells incubated for 48 hrs by sulforhodamine B assay; details: SNB-19, 48 h; procedure, shortened: as §2
RXF 393 = assay: Growth inhibition of human RXF393 cells incubated for 48 hrs by sulforhodamine B assay; details: RXF 393, 48 h; procedure, shortened: as §1
HL-60(TB) = assay: Growth inhibition of human HL-60(TB) cells incubated for 48 hrs by sulforhodamine B assay; details: HL-60, 48 h
Procedure, shortened: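 Performed at NCI's 60-line screen. Cells grown in RPMI with 5% FBS and 2 mM L-glutamine, plated 5,000–40,000 cells/well and incubated 24 h at 37 °C before compound addition. DMSO stocks were diluted in medium with gentamicin, and five concentrations spanning 10^-4 to 10^-8 M were tested. Exposure was 48 h. Cells were fixed with TCA, stained with SRB, and read at 515 nm. GI50 taken from log dose-response curves as 50% reduction in net protein increase versus control.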

HCT-116 = assay: Growth inhibition of human HCT116 cells incubated for 48 hrs by sulforhodamine B assay; details: HCT-116, 48 h; procedure, shortened: as §1
NCI-H460 = assay: Growth inhibition of human NCI-H460 cells incubated for 48 hrs by sulforhodamine B assay; details: NCI-H460, 48 h; procedure, shortened: as §1
SK-OV-3 = assay: Growth inhibition of human SKOV3 cells incubated for 48 hrs by sulforhodamine B assay; details: SK-OV-3, 48 h; procedure, shortened: as §1
A498 = assay: Growth inhibition of human A498 cells incubated for 48 hrs by sulforhodamine B assay; details: A498, 48 h; procedure, shortened: as §1
Malme-3M = assay: Growth inhibition of human MALME-3M cells incubated for 48 hrs by sulforhodamine B assay; procedure, shortened: as §1
CCRF-CEM = assay: Growth inhibition of human CCRF-CEM cells incubated for 48 hrs by sulforhodamine B assay; procedure, shortened: as §1
SF-268 = assay: Growth inhibition of human SF268 cells incubated for 48 hrs by sulforhodamine B assay; details: SF-268, 48 h; procedure, shortened: as §1
SF-295 = assay: Growth inhibition of human SF295 cells incubated for 48 hrs by sulforhodamine B assay; details: SF-295, 48 h; procedure, shortened: as §1
A549 = assay: Growth inhibition of human A549/ATCC cells incubated for 48 hrs by sulforhodamine B assay; details: A549, 48 h; procedure, shortened: as §1
KM12 = assay: Growth inhibition of human KM12 cells incubated for 48 hrs by sulforhodamine B assay; details: KM12, 48 h; procedure, shortened: as §1
U-251 = assay: Growth inhibition of human U251 cells incubated for 48 hrs by sulforhodamine B assay; details: U-251, 48 h; procedure, shortened: as §2
SW-620 = assay: Growth inhibition of human SW620 cells incubated for 48 hrs by sulforhodamine B assay; details: SW-620, 48 h; procedure, shortened: as §2
NCI-H23 = assay: Growth inhibition of human NCI-H23 cells incubated for 48 hrs by sulforhodamine B assay; details: NCI-H23, 48 h; procedure, shortened: as §1
NCI-H322M = assay: Growth inhibition of human NCI-H322M cells incubated for 48 hrs by sulforhodamine B assay; procedure, shortened: as §1
MOLT-4 = assay: Growth inhibition of human MOLT4 cells incubated for 48 hrs by sulforhodamine B assay; details: MOLT-4, 48 h; procedure, shortened: as §1
NCI-H226 = assay: Growth inhibition of human NCI-H226 cells incubated for 48 hrs by sulforhodamine B assay; details: NCI-H226, 48 h; procedure, shortened: as §1
HOP-92 = assay: Growth inhibition of human HOP92 cells incubated for 48 hrs by sulforhodamine B assay; details: HOP-92, 48 h; procedure, shortened: as §1
MCF7 = assay: Growth inhibition of human MCF7 cells incubated for 48 hrs by sulforhodamine B assay; details: MCF7, 48 h; procedure, shortened: as §1
RPMI-8226 = assay: Growth inhibition of human RPMI8226 cells incubated for 48 hrs by sulforhodamine B assay; details: RPMI-8226, 48 h; procedure, shortened: as §1
OVCAR-8 = assay: Growth inhibition of human OVCAR8 cells incubated for 48 hrs by sulforhodamine B assay; details: OVCAR-8, 48 h; procedure, shortened: as §1
UACC-257 = assay: Growth inhibition of human UACC257 cells incubated for 48 hrs by sulforhodamine B assay; details: UACC-257, 48 h; procedure, shortened: as §2
SK-MEL-28 = assay: Growth inhibition of human SK-MEL-28 cells incubated for 48 hrs by sulforhodamine B assay; details: SK-MEL-28, 48 h; procedure, shortened: as §1
LOX IMVI = assay: Growth inhibition of human LOXIMVI cells incubated for 48 hrs by sulforhodamine B assay; procedure, shortened: as §1
UO-31 = assay: Growth inhibition of human UO31 cells incubated for 48 hrs by sulforhodamine B assay; details: UO-31, 48 h; procedure, shortened: as §2
[1] = Cytotoxicity against human M9-ENL1 cells assessed as reduction in cell viability by trypan blue staining-based assay
Procedure, shortened: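 M9-ENL1 AML cells (MLL-ENL-transduced human blood cells) plated at 10^6 cells/mL in alpha-MEM with 5% human plasma, 20% FBS, SCF, IL-3, IL-7 and FLT3. Drug diluted from DMSO stock into PBS, final DMSO ≤0.5%. After 24 h exposure, dead cells assessed by trypan blue and by flow cytometry (Annexin V/PI or Annexin V/7-AAD). Viability normalized to vehicle; EC50 from dose-response curves; triplicate.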

NCI/ADR-RES = assay: Growth inhibition of human NCI/ADR-RES cells incubated for 48 hrs by sulforhodamine B assay; procedure, shortened: as §1
OVCAR-5 = assay: Growth inhibition of human OVCAR5 cells incubated for 48 hrs by sulforhodamine B assay; details: OVCAR-5, 48 h; procedure, shortened: as §1
HCT-15 = assay: Growth inhibition of human HCT15 cells incubated for 48 hrs by sulforhodamine B assay; details: HCT-15, 48 h; procedure, shortened: as §1
SF-539 = assay: Growth inhibition of human SF539 cells incubated for 48 hrs by sulforhodamine B assay; details: SF-539, 48 h; procedure, shortened: as §1
NCI-H522 = assay: Growth inhibition of human NCI-H522 cells incubated for 48 hrs by sulforhodamine B assay; details: NCI-H522, 48 h; procedure, shortened: as §1
HCC 2998 = assay: Growth inhibition of human HCC2998 cells incubated for 48 hrs by sulforhodamine B assay; details: HCC 2998, 48 h; procedure, shortened: as §1
SN12C = assay: Growth inhibition of human SN12C cells incubated for 48 hrs by sulforhodamine B assay; procedure, shortened: as §1

C=C1C(=O)O[C@@H]2[C@H]3O[C@]3(C)CC/C=C(/COC(=O)c3cc4ccccc4s3)CC[C@@H]12
GI50 (HT-29): 490 nM
GI50 (UACC-62): 1850 nM
GI50 (SNB-19): 2090 nM
GI50 (RXF 393): 1230 nM
GI50 (HL-60(TB)): 1890 nM
GI50 (HCT-116): 590 nM
GI50 (NCI-H460): 2210 nM
GI50 (SK-OV-3): 13900 nM
GI50 (A498): 10100 nM
GI50 (Malme-3M): 1820 nM
GI50 (CCRF-CEM): 400 nM
GI50 (SF-268): 1540 nM
GI50 (SF-295): 3330 nM
GI50 (A549): 2040 nM
GI50 (KM12): 1780 nM
GI50 (U-251): 1520 nM
GI50 (SW-620): 510 nM
GI50 (NCI-H23): 1740 nM
GI50 (NCI-H322M): 1980 nM
GI50 (MOLT-4): 1880 nM
GI50 (NCI-H226): 2000 nM
GI50 (HOP-92): 1680 nM
GI50 (MCF7): 380 nM
GI50 (RPMI-8226): 560 nM
GI50 (OVCAR-8): 1800 nM
GI50 (UACC-257): 1770 nM
GI50 (SK-MEL-28): 1760 nM
GI50 (LOX IMVI): 200 nM
GI50 (UO-31): 1400 nM
pEC50 [1]: 5.57
GI50 (NCI/ADR-RES): 2140 nM
GI50 (OVCAR-5): 2020 nM
GI50 (HCT-15): 400 nM
GI50 (SF-539): 1600 nM
GI50 (NCI-H522): 980 nM
GI50 (HCC 2998): 1750 nM
GI50 (SN12C): 2060 nM
